Experimental data published in ChEMBL document CHEMBL1152862, “Tetrahydrobenzo- and benzofurobenzopyrones as a new class of potential photoreagents toward DNA” (2009).
Active and inactive are the calls of the source. The calls are words filed in the database; no cut-off is given here.

How the values were obtained:
Bacillus subtilis [1] = assay: Phototoxicity against Bacillus subtilis after 3 hrs irradiated with UV light by disk diffusion method; format: functional
Outline: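 B. subtilis broth culture on nutrient agar (0.3% beef extract, 0.5% peptone, 0.1% K2HPO4, 1.5% agar). Plates held in the dark at 37 °C for 3 h so compounds diffuse through the agar. Uncovered dishes then exposed to 365 nm UV for 20 min and reincubated in the dark at 37 °C overnight. Photosensitizing activity read as inhibition zones.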

Bacillus subtilis [2] = assay: Antimicrobial activity against Bacillus subtilis incubated in dark for 3 hrs by disk diffusion method; format: functional
Outline: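 Nutrient agar (0.3% beef extract, 0.5% peptone, 0.1% dipotassium hydrogen phosphate, 1.5% agar) seeded with B. subtilis broth culture. Duplicate control plate kept unirradiated at 37 °C overnight in the incubator. Read-out is the size of the inhibition zones.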

Nucleic Acid = assay: Binding affinity to DNA; format: nucleic-acid assay

SMILES	inhibition zone (IZ) (Bacillus subtilis [1])	inhibition zone (IZ) (Bacillus subtilis [2])	Activity (Nucleic Acid)
COc1c2occc2cc2ccc(=O)oc12 [METHOXSALEN]	12 mm		
O=c1cc(-c2ccccc2)c2ccc3oc4ccccc4c3c2o1	14 mm	13 mm	Active
O=c1cc(-c2ccccc2)c2ccc3oc4c(c3c2o1)CCCC4	5 mm		
O=c1cc(-c2ccccc2)c2cc3c(cc2o1)oc1ccccc13	13 mm	10 mm	Active
O=c1cc(-c2ccccc2)c2cc3c4c(oc3cc2o1)CCCC4	7 mm	9 mm	
Cc1cc(=O)oc2cc3c(cc12)oc1ccccc13	16 mm	12 mm	Active
Cc1cc(=O)oc2ccc3oc4ccccc4c3c12	14 mm	11 mm	Active
